The source of these data is ChEMBL document CHEMBL4414601 (J Med Chem, 2019).

The target in data set [1] is Voltage-gated potassium channel, IKs; KCNQ1(Kv7.1)/KCNE1(MinK) (Homo sapiens, UniProt P15382+P51787). The data set can be described thus: Inhibition of human KCNQ1/KCNE1.
In data set [2] the target is T1, Beta-2 adrenergic receptor (Homo sapiens, UniProt P07550). Description: Agonist activity at human beta2 adrenoceptor.
Data set [3] is described as follows: Clearance in rat liver microsomes at 0.5 uM measured up to 45 mins in presence of NADPH by HPLC-MS/MS analysis. Format: ADME, Microsome.
Data set [4] deals with T2, Aryl hydrocarbon receptor (Homo sapiens, UniProt P35869).
T2 sequence (P35869 whole entry): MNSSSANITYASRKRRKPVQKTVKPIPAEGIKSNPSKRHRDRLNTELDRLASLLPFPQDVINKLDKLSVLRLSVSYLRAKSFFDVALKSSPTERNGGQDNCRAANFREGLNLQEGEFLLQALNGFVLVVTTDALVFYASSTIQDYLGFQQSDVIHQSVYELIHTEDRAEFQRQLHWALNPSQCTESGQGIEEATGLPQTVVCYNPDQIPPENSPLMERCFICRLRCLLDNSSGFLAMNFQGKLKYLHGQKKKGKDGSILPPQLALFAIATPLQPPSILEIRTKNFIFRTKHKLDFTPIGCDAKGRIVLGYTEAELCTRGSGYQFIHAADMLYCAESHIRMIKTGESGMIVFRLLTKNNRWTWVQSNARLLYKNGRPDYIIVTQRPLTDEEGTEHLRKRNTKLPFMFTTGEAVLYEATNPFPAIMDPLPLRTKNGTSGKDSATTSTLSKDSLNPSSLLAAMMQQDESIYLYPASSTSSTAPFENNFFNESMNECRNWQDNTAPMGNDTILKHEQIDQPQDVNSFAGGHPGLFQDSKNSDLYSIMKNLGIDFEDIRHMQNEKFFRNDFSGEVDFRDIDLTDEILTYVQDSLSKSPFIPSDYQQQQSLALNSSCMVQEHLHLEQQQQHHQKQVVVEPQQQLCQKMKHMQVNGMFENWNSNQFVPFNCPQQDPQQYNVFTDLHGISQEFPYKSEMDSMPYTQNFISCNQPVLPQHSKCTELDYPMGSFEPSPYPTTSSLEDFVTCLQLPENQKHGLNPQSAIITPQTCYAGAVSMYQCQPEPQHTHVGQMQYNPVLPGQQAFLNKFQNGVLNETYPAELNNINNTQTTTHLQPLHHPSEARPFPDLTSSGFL
Description: Agonist activity at human aryl hydrocarbon receptor.

Data set [5] addresses T1, Beta-2 adrenergic receptor. Description: Antagonist activity at human beta2 adrenoceptor.
The nature of data set [6]: Permeability of compound by PAMPA. For orientation: The PAMPA barrier holds no transporters, so it reflects passive diffusion.
In the next data set the target is T3, Casein kinase I (Plasmodium falciparum (isolate 3D7), UniProt Q8IHZ9).
T3 sequence (Q8IHZ9 whole entry): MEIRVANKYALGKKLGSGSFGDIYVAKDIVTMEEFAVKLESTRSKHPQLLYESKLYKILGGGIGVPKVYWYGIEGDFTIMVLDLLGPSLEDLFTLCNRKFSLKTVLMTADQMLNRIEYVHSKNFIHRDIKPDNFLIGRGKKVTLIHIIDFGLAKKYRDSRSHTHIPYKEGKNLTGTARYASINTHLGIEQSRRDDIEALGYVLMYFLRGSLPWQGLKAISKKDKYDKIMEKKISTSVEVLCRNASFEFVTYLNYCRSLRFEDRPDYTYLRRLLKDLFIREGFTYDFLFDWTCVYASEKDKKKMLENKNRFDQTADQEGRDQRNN
Description: Binding affinity to CK1 in Plasmodium falciparum 3D7 blood stage extract incubated for 1 hr by kinobeads based pull down assay. The settings on record: read-out: Kd(app). An outline of the steps:
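Chemoproteomic competition binding: Sepharose beads derivatized at 1 mM with the immobilized ligand (kinobeads prepared likewise). Free compound competed at six concentrations, 0.08–20 μM. Proteins were SP3-digested, TMT 10-plex labelled and quantified by LC-MS/MS on an Orbitrap. IC50 from the competition curve; apparent Kd corrected for protein depletion by the beads. Two independent experiments.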

Data set [7] addresses T4, Nuclear receptor subfamily 1 group I member 2 (Homo sapiens, UniProt O75469).
T4 sequence (O75469 whole entry): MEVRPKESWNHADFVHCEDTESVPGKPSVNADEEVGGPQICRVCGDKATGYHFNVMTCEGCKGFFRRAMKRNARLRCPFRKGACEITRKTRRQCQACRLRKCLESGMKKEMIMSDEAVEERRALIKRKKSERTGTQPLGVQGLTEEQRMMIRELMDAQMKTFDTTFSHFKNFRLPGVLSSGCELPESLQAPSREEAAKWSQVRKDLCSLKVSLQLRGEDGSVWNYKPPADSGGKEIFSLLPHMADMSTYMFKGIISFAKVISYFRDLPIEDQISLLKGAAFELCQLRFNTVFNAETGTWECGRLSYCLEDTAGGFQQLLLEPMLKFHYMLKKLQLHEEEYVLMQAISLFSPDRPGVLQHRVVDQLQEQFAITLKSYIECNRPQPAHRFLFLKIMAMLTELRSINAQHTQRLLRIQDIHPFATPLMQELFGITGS
Description: Agonist activity at human PXR.

Data set [8] concerns the target Calcium-dependent protein kinase 1 (Plasmodium falciparum, UniProt P62344). The data set can be described thus: Binding affinity to CDPK1 in Plasmodium falciparum 3D7 blood stage extract incubated for 1 hr by kinobeads based pull down assay. The settings on record: read-out: Kd(app). The procedure, abridged: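 Chemoproteomic competition used kinobeads or Sepharose beads derivatized with ligand at 1 mM. Free compound was tested at six concentrations between 0.08 and 20 μM, in two independent experiments. Proteins were SP3-digested, TMT 10-plex labelled and measured by LC-MS/MS. IC50s came from competition curves, and apparent Kd was corrected for protein depletion by the beads.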

Data set [9] has as its target Voltage-dependent L-type calcium channel subunit alpha-1C (Homo sapiens, UniProt Q13936). The data set can be described thus: Inhibition of human L-type CaV1.2.
Data set [10] in a line: Binding affinity to GSK3 in Plasmodium falciparum 3D7 blood stage extract incubated for 1 hr in presence of ATP-competitive kinase inhibitor by kinobeads based pull down assay. The following applies: read-out: Kd(app). An outline of the steps:
(§1)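 The free compound competed over six concentrations from 0.08 to 20 μM. Proteins were digested by a modified SP3 protocol, labelled with TMT 10-plex and quantified by LC-MS/MS. Apparent Kd was derived from IC50 corrected for bead depletion. Two independent experiments were run.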

The next data set has as its system Plasmodium falciparum. Description: Antiplasmodial activity against Plasmodium falciparum 3D7A asexual erythrocytic stage assessed as reduction in [3H]hypoxanthine incorporation preincubated for 48 hrs followed by [3H]hypoxanthine addition and measured after 24 hrs by microbeta scintillation counting method. Format: functional, organism-based.
Data set [11] can be described thus: Clearance in mouse liver microsomes at 0.5 uM measured up to 45 mins in presence of NADPH by HPLC-MS/MS analysis. The data set is classed as ADME, Microsome. For orientation: Liver microsomes are a subcellular fraction often used to study metabolism.
The target of another data set is Acetylcholinesterase (Homo sapiens, UniProt P22303). Description: Inhibition of AChE (unknown origin).
Data set [12] in a line: Binding affinity to SRPK2 in Plasmodium falciparum 3D7 blood stage extract incubated for 1 hr in presence of ATP-competitive kinase inhibitor by kinobeads based pull down assay. The following applies: read-out: Kd(app). An outline of the steps: as §1

T1 sequence (P07550 whole entry): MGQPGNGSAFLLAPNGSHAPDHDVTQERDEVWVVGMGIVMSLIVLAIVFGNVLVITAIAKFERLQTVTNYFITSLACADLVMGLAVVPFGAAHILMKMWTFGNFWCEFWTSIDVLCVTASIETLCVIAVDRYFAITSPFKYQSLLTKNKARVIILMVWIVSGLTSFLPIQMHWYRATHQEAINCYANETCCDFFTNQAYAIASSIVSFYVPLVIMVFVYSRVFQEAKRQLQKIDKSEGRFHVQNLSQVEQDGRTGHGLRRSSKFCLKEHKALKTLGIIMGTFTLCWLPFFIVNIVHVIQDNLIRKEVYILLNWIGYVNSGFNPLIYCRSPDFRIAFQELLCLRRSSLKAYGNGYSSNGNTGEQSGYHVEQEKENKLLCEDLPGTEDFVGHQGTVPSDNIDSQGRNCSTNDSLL
Chain of Calcium-dependent protein kinase 1 (P62344 whole entry): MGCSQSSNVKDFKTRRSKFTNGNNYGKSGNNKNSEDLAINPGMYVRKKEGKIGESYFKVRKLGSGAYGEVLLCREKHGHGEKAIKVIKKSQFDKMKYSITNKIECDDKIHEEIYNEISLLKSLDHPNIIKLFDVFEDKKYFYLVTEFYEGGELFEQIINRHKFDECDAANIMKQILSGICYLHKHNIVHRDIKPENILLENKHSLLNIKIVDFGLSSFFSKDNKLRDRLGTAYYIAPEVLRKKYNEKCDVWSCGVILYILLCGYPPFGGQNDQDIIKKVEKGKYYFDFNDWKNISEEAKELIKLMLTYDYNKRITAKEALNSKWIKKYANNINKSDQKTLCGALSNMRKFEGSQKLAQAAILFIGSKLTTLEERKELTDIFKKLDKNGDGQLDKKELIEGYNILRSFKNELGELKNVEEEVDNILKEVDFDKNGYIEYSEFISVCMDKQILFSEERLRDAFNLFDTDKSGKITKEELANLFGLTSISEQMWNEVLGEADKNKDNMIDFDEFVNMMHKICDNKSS
Chain of Voltage-dependent L-type calcium channel subunit alpha-1C (Q13936 whole entry): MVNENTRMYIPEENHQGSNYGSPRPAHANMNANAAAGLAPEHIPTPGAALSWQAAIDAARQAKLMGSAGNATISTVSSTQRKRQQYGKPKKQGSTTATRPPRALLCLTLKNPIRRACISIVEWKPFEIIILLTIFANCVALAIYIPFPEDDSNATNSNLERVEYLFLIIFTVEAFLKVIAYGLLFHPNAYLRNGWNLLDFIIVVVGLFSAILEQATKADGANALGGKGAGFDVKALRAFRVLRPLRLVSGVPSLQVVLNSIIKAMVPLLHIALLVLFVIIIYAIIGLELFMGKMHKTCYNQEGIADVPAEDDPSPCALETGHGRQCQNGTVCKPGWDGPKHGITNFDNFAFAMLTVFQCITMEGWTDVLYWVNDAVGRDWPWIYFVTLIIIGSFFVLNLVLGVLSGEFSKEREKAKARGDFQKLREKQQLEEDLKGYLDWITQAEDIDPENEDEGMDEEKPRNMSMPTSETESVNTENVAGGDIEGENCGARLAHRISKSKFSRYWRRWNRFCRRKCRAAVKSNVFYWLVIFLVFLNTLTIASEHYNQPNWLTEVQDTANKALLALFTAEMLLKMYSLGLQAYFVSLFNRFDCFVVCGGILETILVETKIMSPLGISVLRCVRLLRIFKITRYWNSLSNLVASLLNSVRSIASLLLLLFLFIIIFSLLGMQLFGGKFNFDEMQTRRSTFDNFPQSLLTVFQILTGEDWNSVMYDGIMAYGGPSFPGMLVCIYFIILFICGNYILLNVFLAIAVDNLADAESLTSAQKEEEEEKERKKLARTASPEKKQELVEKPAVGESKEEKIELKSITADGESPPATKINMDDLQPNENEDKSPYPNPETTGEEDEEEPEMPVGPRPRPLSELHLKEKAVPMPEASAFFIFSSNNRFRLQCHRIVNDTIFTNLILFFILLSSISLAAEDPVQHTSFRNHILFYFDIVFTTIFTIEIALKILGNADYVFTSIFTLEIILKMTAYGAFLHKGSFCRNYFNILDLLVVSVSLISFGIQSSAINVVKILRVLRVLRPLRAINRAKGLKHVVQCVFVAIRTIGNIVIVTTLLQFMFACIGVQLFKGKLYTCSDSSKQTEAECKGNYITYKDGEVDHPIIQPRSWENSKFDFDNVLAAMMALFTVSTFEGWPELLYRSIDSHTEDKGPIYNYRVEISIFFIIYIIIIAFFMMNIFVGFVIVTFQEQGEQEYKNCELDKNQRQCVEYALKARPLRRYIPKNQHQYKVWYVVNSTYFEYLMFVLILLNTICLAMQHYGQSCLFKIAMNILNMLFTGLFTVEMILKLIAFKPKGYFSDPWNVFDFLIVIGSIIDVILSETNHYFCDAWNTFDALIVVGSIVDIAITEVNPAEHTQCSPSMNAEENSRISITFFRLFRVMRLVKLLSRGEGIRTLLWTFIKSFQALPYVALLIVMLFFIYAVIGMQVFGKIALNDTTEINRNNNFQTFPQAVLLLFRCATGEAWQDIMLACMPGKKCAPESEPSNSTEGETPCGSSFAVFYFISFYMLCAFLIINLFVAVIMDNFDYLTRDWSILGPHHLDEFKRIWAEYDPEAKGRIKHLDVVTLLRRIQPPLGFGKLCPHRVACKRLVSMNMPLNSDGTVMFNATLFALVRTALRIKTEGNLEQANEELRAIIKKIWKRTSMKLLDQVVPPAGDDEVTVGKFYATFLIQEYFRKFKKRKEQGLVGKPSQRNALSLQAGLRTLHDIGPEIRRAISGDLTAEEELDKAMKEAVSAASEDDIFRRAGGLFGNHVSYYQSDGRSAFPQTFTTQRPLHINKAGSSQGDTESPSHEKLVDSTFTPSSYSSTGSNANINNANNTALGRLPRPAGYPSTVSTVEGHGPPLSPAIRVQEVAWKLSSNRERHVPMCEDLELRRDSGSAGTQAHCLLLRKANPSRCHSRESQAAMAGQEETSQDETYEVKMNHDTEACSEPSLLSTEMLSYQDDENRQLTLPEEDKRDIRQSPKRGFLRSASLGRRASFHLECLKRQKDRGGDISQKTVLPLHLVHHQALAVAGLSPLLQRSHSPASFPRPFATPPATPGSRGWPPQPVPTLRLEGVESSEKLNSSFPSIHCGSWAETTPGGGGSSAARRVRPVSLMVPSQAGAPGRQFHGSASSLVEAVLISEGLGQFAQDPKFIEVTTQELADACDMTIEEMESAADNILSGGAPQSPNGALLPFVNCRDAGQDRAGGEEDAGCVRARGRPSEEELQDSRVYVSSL
Chain of Voltage-gated potassium channel, IKs; KCNQ1(Kv7.1)/KCNE1(MinK) (P51787 whole entry): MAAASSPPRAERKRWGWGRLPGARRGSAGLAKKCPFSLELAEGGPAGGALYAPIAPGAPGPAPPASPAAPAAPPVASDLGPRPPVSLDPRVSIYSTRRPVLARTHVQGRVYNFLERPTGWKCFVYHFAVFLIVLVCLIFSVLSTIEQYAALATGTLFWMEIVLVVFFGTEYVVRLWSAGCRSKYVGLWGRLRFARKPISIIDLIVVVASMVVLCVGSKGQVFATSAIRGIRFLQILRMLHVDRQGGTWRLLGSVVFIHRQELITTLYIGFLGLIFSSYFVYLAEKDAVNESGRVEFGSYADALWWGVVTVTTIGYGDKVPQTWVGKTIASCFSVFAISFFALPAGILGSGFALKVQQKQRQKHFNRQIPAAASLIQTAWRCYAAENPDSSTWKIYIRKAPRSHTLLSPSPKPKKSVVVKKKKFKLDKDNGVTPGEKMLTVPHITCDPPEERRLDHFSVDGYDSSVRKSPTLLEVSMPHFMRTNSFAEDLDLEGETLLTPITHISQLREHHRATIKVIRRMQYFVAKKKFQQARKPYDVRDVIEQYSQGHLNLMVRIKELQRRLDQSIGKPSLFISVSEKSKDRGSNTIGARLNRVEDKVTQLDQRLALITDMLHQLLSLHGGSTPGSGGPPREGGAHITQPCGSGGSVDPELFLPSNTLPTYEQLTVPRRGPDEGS
Chain of Acetylcholinesterase (P22303 whole entry): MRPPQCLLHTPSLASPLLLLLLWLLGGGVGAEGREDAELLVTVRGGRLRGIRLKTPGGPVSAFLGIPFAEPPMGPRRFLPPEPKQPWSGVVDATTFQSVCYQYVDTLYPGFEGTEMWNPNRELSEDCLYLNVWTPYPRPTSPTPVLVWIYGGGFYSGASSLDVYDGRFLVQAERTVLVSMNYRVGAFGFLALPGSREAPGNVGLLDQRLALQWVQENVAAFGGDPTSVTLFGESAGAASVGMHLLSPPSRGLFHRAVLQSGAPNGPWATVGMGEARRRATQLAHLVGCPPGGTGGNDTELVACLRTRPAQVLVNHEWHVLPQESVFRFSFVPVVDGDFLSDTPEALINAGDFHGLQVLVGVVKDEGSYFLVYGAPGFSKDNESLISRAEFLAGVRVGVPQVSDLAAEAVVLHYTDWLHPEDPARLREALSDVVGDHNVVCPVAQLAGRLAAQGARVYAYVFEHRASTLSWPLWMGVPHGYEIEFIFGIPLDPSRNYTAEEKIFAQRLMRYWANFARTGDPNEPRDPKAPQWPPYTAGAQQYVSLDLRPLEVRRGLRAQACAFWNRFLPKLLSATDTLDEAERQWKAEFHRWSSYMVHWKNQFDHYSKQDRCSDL

Consider `Cc1cc(Nc2nccc(-c3sc(C4CCNCC4)nc3-c3ccc(F)cc3)n2)ccn1`, for which the IC50 in [1] was above 25000 nM; in data set [5], above 100000 nM; in data set [9], above 30000 nM; against Acetylcholinesterase it was 400 nM. The EC50 in data set [2] is above 100000 nM; in data set [4] it was above 50000 nM; in [7], above 50000 nM; in the data set with Plasmodium falciparum, 130 nM. The CLH worked out at 0.87 mL/min/g in [3] and 1.62 mL/min/g in data set [11]. This compound also registered an apparent permeability (Papp) in data set [6] of 21 ×10⁻⁶ cm/s. For the same compound, the Kd at Casein kinase I is 150 nM; in data set [8] it was 50 nM; in data set [10] it was 90 nM; in data set [12], 190 nM.

Broadly, the IC50 is the point on the concentration scale where inhibition reaches its midpoint. By EC50 is commonly meant the concentration at which the effect is half-maximal. As a reminder, the Papp is the rate of passage across a membrane or cell layer, normalised by area and donor concentration. A high value points to fast passage.
